The source made the active and inactive calls. The calls are words filed in the database; no cut-off is given here.
Assays:
[1] = Drug level in Sprague-Dawley rat kidney at 30 mg/kg, ip measured at 10 mins by LC-MS/MS analysis; format: ADME, organism-based; settings: read-out: Drug uptake
How it was run: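 Rats given a single ip injection, 20 mg/kg (0.04 mmol) of CDDO-Me or 30 mg/kg (0.04 mmol) of the prodrug; heart, kidney and liver collected over time; parent compound and liberated CDDO-Me measured by LC-MS/MS.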

Mus musculus [2] = assay: Anti-diabetic nephropathic activity in db/db mouse assessed as reduction in plasma urea nitrogen levels at 1 to 2 mg/kg, ip administered thrice per week for 12 consecutive weeks measured 11 weeks post dose; format: functional, organism-based
How it was run: (§1)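 Male db/db mice, 8 weeks old, randomized; ip vehicle (5% Tween-80 in 0.9% saline) or drug three times weekly for 12 weeks, n = 6 per group. After 11 weeks, 24 h urine collected for volume, albumin and creatinine, with UACR calculated; blood then sampled for plasma BUN and uric acid. Mean ± SD, one-way ANOVA with Tukey test.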

Mus musculus [3] = assay: Antidiabetic nephropathic activity in db/db mouse assessed as reduction in plasma creatinine levels at 1 to 2 mg/kg, ip administered thrice per week for 12 consecutive weeks measured at 11 weeks post dose; format: functional, organism-based
Mus musculus [4] = assay: Toxicity in db/db mouse assessed as effect on water consumption at 1 to 2 mg/kg, ip administered thrice per week for 12 consecutive weeks measured every other day; format: organism-based; settings: in vivo
How it was run: (§2)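 Male db/db mice (8 weeks old, specific pathogen-free, normal chow and filtered water ad libitum) were randomized and dosed i.p. three times weekly for 12 consecutive weeks; vehicle was 5% Tween-80 in 0.9% saline. Body weight and food and water consumption were recorded every other day.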

Mus musculus [5] = assay: Renoprotective activity in db/db mouse assessed as reduction in glomerular basement thickening at 1 to 2 mg/kg, ip administered trice per week for 12 consecutive weeks measured at 11 weeks post dose by TEM microscopic analysis; format: functional, organism-based
How it was run: (§3)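 Male db/db mice (8 weeks old) were dosed i.p. three times weekly for 12 weeks in 5% Tween-80/0.9% saline, n = 6. Kidney tissue was fixed in 3% glutaraldehyde, cut into 80 nm ultrathin sections and examined by TEM. GBM thickness was measured at 30 random locations from three sections per kidney and averaged per mouse.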

Mus musculus [6] = assay: Anti-diabetic nephropathic activity in db/db mouse assessed as reduction in plasma uric acid levels at 1 to 2 mg/kg, ip administered thrice per week for 12 consecutive weeks measured at 11 weeks post dose; format: functional, organism-based; how it was run: as §1
Mus musculus [7] = assay: Antidiabetic nephropathic activity in db/db mouse assessed as reduction in 24 hrs urine volume at 1 to 2 mg/kg, ip administered thrice per week for 12 consecutive weeks measured at 11 weeks post dose; format: functional, organism-based; how it was run: as §1
[8] = Drug metabolism in PBS buffer at 100 uM after 8 hrs by HPLC analysis; format: physicochemical; settings: read-out: Drug metabolism
How it was run: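 Substrate incubated in PBS, pH 7.4, at 37 °C for 8 h; conversion measured by HPLC.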

Mus musculus [9] = assay: Toxicity in db/db mouse assessed as change in body weight at 1 to 2 mg/kg, ip administered thrice per week for 12 consecutive weeks measured every other day; format: organism-based; settings: in vivo; how it was run: as §2
[10] = molecular target: Kelch-like ECH-associated protein 1 (Homo sapiens) (UniProt Q14145); assay: Inhibition of Keap1/Nrf2 (unknown origin) interaction transfected in HEK293 cells assessed as increase in nuclear to cytosolic Nfr2 ratio after 48 hrs by Western blot analysis; format: cell-based
Kelch-like ECH-associated protein 1 (Homo sapiens), sequence (Q14145 whole entry): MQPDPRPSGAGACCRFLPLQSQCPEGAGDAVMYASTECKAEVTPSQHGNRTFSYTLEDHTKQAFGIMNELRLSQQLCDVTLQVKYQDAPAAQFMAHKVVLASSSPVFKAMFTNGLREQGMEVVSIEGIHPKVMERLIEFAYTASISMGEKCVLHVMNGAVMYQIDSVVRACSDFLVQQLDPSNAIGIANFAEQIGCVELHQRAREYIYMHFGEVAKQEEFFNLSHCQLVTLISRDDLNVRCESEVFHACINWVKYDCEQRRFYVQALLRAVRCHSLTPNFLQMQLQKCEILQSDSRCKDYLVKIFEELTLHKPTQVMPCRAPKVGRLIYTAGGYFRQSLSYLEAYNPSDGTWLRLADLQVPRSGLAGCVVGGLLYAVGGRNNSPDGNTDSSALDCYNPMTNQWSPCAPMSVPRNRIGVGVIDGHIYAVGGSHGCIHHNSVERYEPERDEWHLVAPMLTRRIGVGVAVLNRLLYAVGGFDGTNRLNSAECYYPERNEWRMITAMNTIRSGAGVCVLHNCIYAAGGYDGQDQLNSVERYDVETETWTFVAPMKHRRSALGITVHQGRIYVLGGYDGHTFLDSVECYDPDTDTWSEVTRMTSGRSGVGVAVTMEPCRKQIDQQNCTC
How it was run: (§4)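 HEK293 cells grown in high-glucose DMEM with 10% FBS were treated in triplicate at 200 or 1000 nM for 48 h. Nuclear and cytosolic Nrf2, HO-1 and cytoplasmic NQO1 were measured by western blot with specific antibodies, with TBP and β-actin among the probed proteins. The nuclear/cytosolic Nrf2 ratio was derived from these blots. Three independent experiments, mean ± SD.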

Mus musculus [11] = assay: Cardioprotective activity in C57BL/6 db/db mouse assessed as reduction in apoptotic cardiomyocyte levels at 1 to 2 mg/kg, ip administered for 12 weeks by TUNNEL assay; format: functional, organism-based
How it was run: (§5)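 db/db mice, 8 weeks old, with C57BL/6 controls; ip vehicle or drug for 12 weeks, n = 6 per group. Heart sections (5 μm) from paraformaldehyde-fixed, paraffin-embedded tissue analysed by TUNEL; percentage of apoptotic cardiomyocytes from three sections per mouse; mean ± SD from two separate experiments.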

Mus musculus [12] = assay: Renoprotective activity in db/db mouse assessed as reduction of fibrosis in glomeruli at 0.65 mg/kg, ip administered trice per week for 12 consecutive weeks measured at 11 weeks post dose by H/E-staining based microscopic analysis; format: functional, organism-based
How it was run: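 Male db/db mice, 8 weeks old, were randomized and dosed i.p. three times weekly for 12 weeks (vehicle: 5% Tween-80 in 0.9% saline; n = 6 per group). Kidneys were fixed in 4% PFA and paraffin-embedded. 5 μm sections were stained with HE, PAS or Masson's trichrome and examined at ×400.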

Mus musculus [13] = assay: Anti-diabetic nephropathic activity in db/db mouse assessed as reduction in plasma urea nitrogen levels at 0.65 mg/kg, ip administered trice per week for 12 consecutive weeks measured 11 weeks post dose; format: functional, organism-based; how it was run: as §1
Mus musculus [14] = assay: Renoprotective activity in db/db mouse assessed as reduction in loss of foot processes at 0.65 mg/kg, ip administered trice per week for 12 consecutive weeks measured at 11 weeks post dose by TEM microscopic analysis; format: functional, organism-based; how it was run: as §3
Mus musculus [15] = assay: Cardioprotective activity in C57BL/6 db/db mouse assessed as reduction in apoptotic cardiomyocyte levels at 0.65 mg/kg, ip administered for 12 weeks by TUNNEL assay; format: functional, organism-based; how it was run: as §5
Mus musculus [16] = assay: Anti-diabetic nephropathic activity in db/db mouse assessed as reduction in plasma creatinine levels at 0.65 mg/kg, ip administered trice per week for 12 consecutive weeks measured at 11 weeks post dose; format: functional, organism-based
[17] = Drug level in Wistar rat plasma treated with 1-Hydroxyl-2-cyano-3-(4-(methyl-L-glutaminate-N5-yl)-benzyloxy)-12-oxo-oleana-2(3),9(11)-dien-28-oic Acid Methyl Ester assessed as GGT-mediated metabolite formation at 100 uM after 8 hrs by HPLC analysis; format: ADME
How it was run: (§6)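 Plasma, and kidney and liver homogenates in PBS, from three Wistar rats; substrate added at 100 μM at 37 °C; metabolite measured by HPLC every 60 min for 8 h; mean ± SD of three experiments.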

[18] = Drug level in Krebs buffer treated with 1-Hydroxyl-2-cyano-3-(4-(methyl-L-glutaminate-N5-yl)-benzyloxy)-12-oxo-oleana-2(3),9(11)-dien-28-oic Acid Methyl Ester assessed as bovine kidney GGT-mediated metabolite formation at 100 uM at pH 7.4 after 8 hrs by HPLC analysis; format: ADME, Bos taurus; settings: cattle, pH 7.4, 8 h
How it was run: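 Substrate at 100 μM in Krebs buffer, pH 7.4, 37 °C, with GGT (1 U/mL) and Gly-Gly acceptor (5 mM) for 8 h, in triplicate; acetonitrile (2 volumes) added, enzyme removed by centrifugation, products by HPLC.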

[19] = Drug level in Wistar rat liver homogenates treated with 1-Hydroxyl-2-cyano-3-(4-(methyl-L-glutaminate-N5-yl)-benzyloxy)-12-oxo-oleana-2(3),9(11)-dien-28-oic Acid Methyl Ester assessed as GGT-mediated metabolite formation at 100 uM after 8 hrs by HPLC analysis; format: ADME, tissue-based; settings: tissue homogenate; how it was run: as §6
[20] = molecular target: Kelch-like ECH-associated protein 1 (Homo sapiens) (UniProt Q14145); assay: Inhibition of Keap1/Nrf2 (unknown origin) interaction transfected in HEK293 cells assessed as increase in nuclear to cytosolic Nfr2 ratio at 200 to 1000 nM after 48 hrs by Western blot analysis; format: cell-based; how it was run: as §4

Compound | concentration at 10 min [1] | Activity (Mus musculus [2]) | Activity (Mus musculus [3]) | Activity (Mus musculus [4]) | Activity (Mus musculus [5]) | Activity (Mus musculus [6]) | Activity (Mus musculus [7]) | degraded at 8 h, 100 µM [8] | Activity (Mus musculus [9]) | inhibition [10] | Activity (Mus musculus [11]) | Activity (Mus musculus [12]) | Activity (Mus musculus [13]) | Activity (Mus musculus [14]) | Activity (Mus musculus [15]) | Activity (Mus musculus [16]) | Drug metabolism [17] | Drug metabolism [18] | Drug metabolism [19] | inhibition [20]
COC(=O)[C@@H](N)CCC(=O)Nc1ccc(COC2=C(C#N)[C@H](O)[C@]3(C)C4=CC(=O)[C@@H]5[C@@H]6CC(C)(C)CC[C@]6(C(=O)OC)CC[C@@]5(C)[C@]4(C)CC[C@H]3C2(C)C)cc1 | 1230 ng/g | Active | Active | Non-Toxic | Active | Active | Active | 20% | Non-Toxic | Dose-dependent effect | Active |  |  |  |  |  |  |  |  | 
COC(=O)[C@]12CCC(C)(C)C[C@H]1[C@H]1C(=O)C=C3[C@@]4(C)C=C(C#N)C(=O)C(C)(C)[C@@H]4CC[C@@]3(C)[C@]1(C)CC2 [BARDOXOLONE METHYL] |  |  |  |  |  |  |  |  |  |  |  | Active | Active | Active | inactive | Active | Metabolite_Detected | Metabolite_Detected | Metabolite_Detected | Active

— ChEMBL document CHEMBL4017544 (J Med Chem, 2017)
